# Calls of active or inactive are those of the source. The rule behind the calls is not given here.
# Columns and labels:
# [1] = target: T1, Nuclear factor NF-kappa-B complex (Homo sapiens) (UniProt Q00653+P19838+Q04206); test: Inhibition of NF-kappaB in human A549 cells assessed as reduction in p65 nuclear translocation at 10 uM measured after 15 hrs by Western blot analysis; format: cell-based
# How it was run: (§1)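 A549 cells infected or mock-infected with RSV (MOI 1), then treated with 10 μM compound for 15 h. Nuclear extracts prepared and analysed by western blot after SDS-PAGE and PVDF transfer. β-actin as loading control.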
# [2] = target: T1, Nuclear factor NF-kappa-B complex (Homo sapiens); test: Inhibition of TNF-alpha-induced NF-kappaB (unknown origin) transfected in human HEK293 cells co-transfected with NF-kappaB-Luc gene incubated for 4 hrs by luciferase reporter gene; format: cell-based
# How it was run: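 HEK-293 cells transiently transfected with NF-κB luciferase reporter. At 15 h post-transfection, stimulated with 10 ng/ml TNF-α in the presence of compound. Luciferase activity then measured.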
# [3] = target: T1, Nuclear factor NF-kappa-B complex (Homo sapiens); test: Inhibition of NF-kappaB in human A549 cells assessed as reduction in p65 Ser276 phosphorylation at 10 uM measured after 4 hrs by Western blot analysis; format: cell-based
# How it was run: (§2)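 A549 cells infected or mock-infected with RSV (MOI 5), then treated with 10 μM compound for 4 h. Nuclear extracts (or total lysates) prepared, resolved by SDS-PAGE, transferred to PVDF, and probed by western blot. β-actin as loading control.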
# [4] = tested on: Respiratory syncytial virus; test: Antiviral activity against RSV infected in human A549 cells assessed as reduction in viral titer at 10 uM incubated for 15 hrs by immunostaining analysis; format: functional
# How it was run: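 RSV long strain (propagated in HEp-2, sucrose-gradient purified) infected A549 cells at MOI 1 for 2 h. Inoculum removed, then compound at 10 μM for 15 h. Progeny virus titred by immunostaining in HEp-2 cells with biotin-conjugated goat anti-RSV antibody. Log reduction = log10 mean titer of vehicle-treated cells minus log10 mean titer with compound.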
# [5] = tested on: Respiratory syncytial virus; test: Antiviral activity against RSV infected in human A549 cells assessed as reduction in viral RNA at 10 uM measured upto 24 hrs by qRT-PCR analysis; format: functional, organism-based; settings: time hrs <=24
# How it was run: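 A549 cells infected with RSV (MOI 1), then given 10 μM compound. RSV genome copies in cells quantified by RT-qPCR at 6, 15 and 24 h post-treatment. A fusion inhibitor served as a reference control.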
# [6] = tested on: Respiratory syncytial virus; test: Antiviral activity against RSV infected in human A549 cells assessed as reduction in viral N protein at 10 uM incubated for 15 hrs by Western blot analysis; format: functional, organism-based
# How it was run: (§3)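 A549 cells infected with RSV (MOI 1) and treated with 10 μM compound for 15 h. Viral proteins detected by western blot of lysates using anti-RSV or anti-F antibodies, with β-actin as loading control. Membranes blocked in 5% milk in TBS-Tween 20.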
# [7] = target: T1, Nuclear factor NF-kappa-B complex (Homo sapiens); test: Inhibition of NF-kappaB in human A549 cells assessed as reduction in p65 Ser536 phosphorylation at 10 uM measured after 4 hrs by Western blot analysis; format: cell-based; how it was run: as §2
# SAEC [8] = test: Antiinflammatory activity against in human SAEC cells assessed as reduction in RSV-induced TNF-alpha production at 10 uM incubated for 4 hrs by immunoassay; format: functional, cell-based
# How it was run: (§4)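 Primary small airway epithelial cells infected with RSV long strain at MOI 5. Virus removed at 2 h, then 10 μM compound added. Supernatant collected 4 h post-treatment. Cytokines/chemokines quantified with a multiplex human profiling bead kit (Bio-Plex).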
# [9] = target: T1, Nuclear factor NF-kappa-B complex (Homo sapiens); test: Inhibition of NF-kappaB in human A549 cells assessed as reduction in p65 Ser536 phosphorylation at 10 uM measured after 15 hrs by Western blot analysis; format: cell-based; how it was run: as §1
# A549 [10] = test: Antiinflammatory activity against in human A549 cells assessed as reduction in RSV-induced IRF3 mRNA expression at 10 uM incubated for 4 hrs by qRT-PCR analysis; format: functional, cell-based
# A549 [11] = test: Cytotoxicity against human A549 cells assessed as reduction in cell viability incubated for 15 hrs by trypan blue assay; settings: a549, 15 h
# [12] = target: T2, Interferon regulatory factor 3 (Homo sapiens) (UniProt Q14653); test: Inhibition of poly I:C-induced IRF3 (unknown origin) transfected in human HEK293 cells co-transfected with IRF3-Luc gene incubated for 4 hrs by luciferase reporter gene; format: cell-based
# T2 sequence (whole entry): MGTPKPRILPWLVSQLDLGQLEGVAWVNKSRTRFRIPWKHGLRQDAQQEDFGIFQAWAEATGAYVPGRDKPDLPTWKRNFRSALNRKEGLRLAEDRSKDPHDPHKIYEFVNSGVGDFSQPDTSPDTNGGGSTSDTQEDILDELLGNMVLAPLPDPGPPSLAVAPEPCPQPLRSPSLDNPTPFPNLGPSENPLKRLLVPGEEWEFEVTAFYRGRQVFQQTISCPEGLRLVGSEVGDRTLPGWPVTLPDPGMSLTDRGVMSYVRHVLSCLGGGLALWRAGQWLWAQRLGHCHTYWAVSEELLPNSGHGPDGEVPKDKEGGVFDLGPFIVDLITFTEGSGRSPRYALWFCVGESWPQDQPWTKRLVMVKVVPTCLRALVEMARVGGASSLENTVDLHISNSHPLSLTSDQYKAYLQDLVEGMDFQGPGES
# How it was run: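 HEK-293 cells transiently transfected with IRF-3 or NF-κB luciferase reporter. At 15 h post-transfection, cells transfected with Poly I:C in the presence of compound. Luciferase activity then measured.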
# A549 [13] = test: Antiinflammatory activity against in human A549 cells transfected with PRDIII-I-Luc and IRF-3-Luc assessed as reduction in RSV-induced IRF3 activation at 10 uM incubated for 15 hrs by luciferase reporter gene assay; format: functional, cell-based
# How it was run: (§5)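 A549 cells transfected in triplicate with luciferase plasmids, either NF-κB-Luc or IRF-3-site reporters. At 20 h post-transfection, infected with RSV (MOI 1). Virus removed at 2 h, then 10 μM compound added for 15 h. Cells then harvested and lysed for luciferase activity.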
# A549 [14] = test: Antiinflammatory activity against in human A549 cells transfected with NF-kappaB-Luc assessed as reduction in RSV-induced NF-kappaB activation at 10 uM incubated for 15 hrs by luciferase reporter gene assay; format: functional, cell-based; how it was run: as §5
# [15] = target: T1, Nuclear factor NF-kappa-B complex (Homo sapiens); test: Inhibition of NF-kappaB in human A549 cells assessed as reduction in p65 Ser276 phosphorylation at 10 uM measured after 15 hrs by Western blot analysis; format: cell-based; how it was run: as §1
# [16] = target: T1, Nuclear factor NF-kappa-B complex (Homo sapiens); test: Inhibition of NF-kappaB in human A549 cells assessed as reduction in p65 nuclear translocation at 10 uM measured after 4 hrs by Western blot analysis; format: cell-based; how it was run: as §2
# SAEC [17] = test: Antiinflammatory activity against in human SAEC cells assessed as reduction in RSV-induced IL-6 production at 10 uM incubated for 4 hrs by immunoassay; format: functional, cell-based; how it was run: as §4
# SAEC [18] = test: Antiinflammatory activity against in human SAEC cells assessed as reduction in RSV-induced MIP-1beta production at 10 uM incubated for 4 hrs by immunoassay; format: functional, cell-based; how it was run: as §4
# [19] = tested on: Respiratory syncytial virus; test: Antiviral activity against RSV infected in human A549 cells assessed as reduction in viral phosphoprotein at 10 uM incubated for 15 hrs by Western blot analysis; format: functional, organism-based; how it was run: as §3
# [20] = tested on: Respiratory syncytial virus; test: Antiviral activity against RSV infected in human A549 cells assessed as reduction in viral matrix protein at 10 uM incubated for 15 hrs by Western blot analysis; format: functional, organism-based; how it was run: as §3
# [21] = tested on: Respiratory syncytial virus; test: Antiviral activity against RSV infected in human A549 cells assessed as reduction in viral titer at 2.5 uM incubated for 15 hrs by immunostaining analysis; format: functional
# How it was run: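 Dose-response: A549 cells infected with RSV long strain at MOI 1, then treated with a range of compound concentrations for 15 h. Total virus harvested and titred by immunostaining in HEp-2 cells with biotin-conjugated goat anti-RSV antibody. Reduction expressed as log decrease in titer relative to vehicle (DMSO) control.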
# [22] = target: Interferon regulatory factor 3 (Homo sapiens) (UniProt Q14653); test: Inhibition of IRF3 in RSV-infected human A549 cells assessed as reduction in IRF3 nuclear translocation at 10 uM measured upto 15 hrs by Western blot analysis; settings: time hrs <=15
# [23] = target: Interferon regulatory factor 3 (Homo sapiens) (UniProt Q14653); test: Inhibition of IRF3 in RSV-infected human A549 cells assessed as reduction in IRF3 Ser396 phosphorylation at 10 uM measured upto 15 hrs by Western blot analysis; settings: time hrs <=15
# A549 [24] = test: Antiinflammatory activity against in human A549 cells assessed as reduction in RSV-induced NF-kappaB mRNA expression at 10 uM incubated for 4 hrs by qRT-PCR analysis; format: functional, cell-based
# T1 sequence (P19838 whole entry, looked up): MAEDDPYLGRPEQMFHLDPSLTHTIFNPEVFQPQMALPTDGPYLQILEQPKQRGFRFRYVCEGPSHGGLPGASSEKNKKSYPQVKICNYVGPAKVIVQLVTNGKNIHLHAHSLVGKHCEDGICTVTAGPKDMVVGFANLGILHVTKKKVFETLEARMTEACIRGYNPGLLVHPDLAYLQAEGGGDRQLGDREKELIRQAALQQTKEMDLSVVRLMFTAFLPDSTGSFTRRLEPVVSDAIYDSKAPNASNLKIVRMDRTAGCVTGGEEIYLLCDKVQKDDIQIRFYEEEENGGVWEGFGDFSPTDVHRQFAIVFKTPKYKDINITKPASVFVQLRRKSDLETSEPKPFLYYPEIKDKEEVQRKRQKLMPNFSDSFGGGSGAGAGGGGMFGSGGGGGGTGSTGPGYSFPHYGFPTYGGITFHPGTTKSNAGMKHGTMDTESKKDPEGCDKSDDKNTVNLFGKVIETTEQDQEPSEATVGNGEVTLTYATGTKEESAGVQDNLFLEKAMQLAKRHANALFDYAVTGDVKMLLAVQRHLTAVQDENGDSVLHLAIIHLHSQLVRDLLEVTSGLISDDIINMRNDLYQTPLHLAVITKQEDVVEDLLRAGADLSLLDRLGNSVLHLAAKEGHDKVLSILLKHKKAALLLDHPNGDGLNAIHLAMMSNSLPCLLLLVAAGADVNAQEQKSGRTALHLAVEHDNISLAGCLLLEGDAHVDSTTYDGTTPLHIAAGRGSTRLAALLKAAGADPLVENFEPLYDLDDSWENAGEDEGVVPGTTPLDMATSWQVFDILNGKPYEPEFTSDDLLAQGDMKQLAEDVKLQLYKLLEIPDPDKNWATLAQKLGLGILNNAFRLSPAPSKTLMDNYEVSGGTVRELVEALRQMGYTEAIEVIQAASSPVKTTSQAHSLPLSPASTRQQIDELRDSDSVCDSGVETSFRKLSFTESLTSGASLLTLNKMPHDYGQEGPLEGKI
# T1 sequence (Q00653 whole entry, looked up): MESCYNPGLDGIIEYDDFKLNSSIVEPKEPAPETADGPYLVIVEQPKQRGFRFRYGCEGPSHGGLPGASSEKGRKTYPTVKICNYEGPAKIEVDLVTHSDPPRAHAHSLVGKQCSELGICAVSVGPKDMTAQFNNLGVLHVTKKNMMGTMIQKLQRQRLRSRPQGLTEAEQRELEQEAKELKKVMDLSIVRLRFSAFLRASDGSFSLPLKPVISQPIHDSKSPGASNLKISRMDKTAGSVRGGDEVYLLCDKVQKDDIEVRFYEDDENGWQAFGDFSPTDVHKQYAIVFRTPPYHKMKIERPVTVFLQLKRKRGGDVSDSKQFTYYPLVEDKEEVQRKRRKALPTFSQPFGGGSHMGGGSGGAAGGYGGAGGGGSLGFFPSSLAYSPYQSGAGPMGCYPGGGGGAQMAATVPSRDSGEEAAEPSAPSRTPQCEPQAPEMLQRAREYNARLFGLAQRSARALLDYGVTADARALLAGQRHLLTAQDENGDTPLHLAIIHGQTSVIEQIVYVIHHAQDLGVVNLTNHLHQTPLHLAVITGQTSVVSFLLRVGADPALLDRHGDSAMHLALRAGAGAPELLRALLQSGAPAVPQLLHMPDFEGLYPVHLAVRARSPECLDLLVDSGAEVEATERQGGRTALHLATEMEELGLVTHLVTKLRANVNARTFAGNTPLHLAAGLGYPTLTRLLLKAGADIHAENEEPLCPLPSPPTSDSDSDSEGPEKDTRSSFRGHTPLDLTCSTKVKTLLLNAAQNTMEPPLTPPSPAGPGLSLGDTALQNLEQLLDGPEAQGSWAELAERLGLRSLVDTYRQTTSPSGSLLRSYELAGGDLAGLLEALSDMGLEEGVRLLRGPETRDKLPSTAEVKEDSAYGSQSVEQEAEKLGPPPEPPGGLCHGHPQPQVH
# T1 sequence (Q04206 whole entry, looked up): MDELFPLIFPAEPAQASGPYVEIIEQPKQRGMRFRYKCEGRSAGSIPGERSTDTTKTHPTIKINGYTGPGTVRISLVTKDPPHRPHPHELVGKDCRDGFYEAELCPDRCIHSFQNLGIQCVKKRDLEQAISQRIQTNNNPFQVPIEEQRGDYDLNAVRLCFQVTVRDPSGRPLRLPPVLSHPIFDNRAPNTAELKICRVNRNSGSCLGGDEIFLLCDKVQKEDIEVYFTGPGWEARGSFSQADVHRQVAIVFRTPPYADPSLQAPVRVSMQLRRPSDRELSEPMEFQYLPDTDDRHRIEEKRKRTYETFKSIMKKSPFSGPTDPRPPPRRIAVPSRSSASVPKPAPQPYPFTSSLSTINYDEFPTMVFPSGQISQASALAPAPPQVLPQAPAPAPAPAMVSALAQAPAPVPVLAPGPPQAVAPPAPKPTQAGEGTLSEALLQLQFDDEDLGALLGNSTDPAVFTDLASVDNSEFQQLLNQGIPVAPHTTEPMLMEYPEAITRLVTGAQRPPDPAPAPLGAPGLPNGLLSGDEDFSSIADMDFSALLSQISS
Compound,log(activity) [4],inhibition (A549 [10]),CC50 (A549 [11]),inhibition (A549 [13]),inhibition (A549 [14]),inhibition (A549 [24]),also measured
CC1(Nc2ccc(NC(=O)c3cc(Cl)ccc3O)c(Cl)c2)CCCCC1,1.82,Active,86.5 µM,Active,inactive,Active,inhibition [1]: Active; inhibition [2]: inactive; inhibition [3]: inactive; inhibition [5]: Active; inhibition [6]: Active; inhibition [7]: Active; inhibition (SAEC [8]): Active; inhibition [9]: Active; inhibition [12]: Active; inhibition [15]: inactive; inhibition [16]: Active; inhibition (SAEC [17]): Active; inhibition (SAEC [18]): Active; inhibition [19]: Active; inhibition [20]: Active; log(activity) [21]: 1.57; inhibition [22]: Active; inhibition [23]: Active
CC(C)Nc1ccc(NC(=O)c2cc(Cl)ccc2O)c(Cl)c1,1.88,Active,82.7 µM,Active,Active,Active,–
O=C(Nc1ccc(N2CCOCC2)cc1Cl)c1cc(Cl)ccc1O,1.74,Active,89.9 µM,Active,Active,Active,–
CCCCCCC(C)Nc1ccc(NC(=O)c2cc(Cl)ccc2O)c(Cl)c1 (stereo not drawn),1.16,–,18.6 µM,–,–,–,–
O=C(Nc1ccc(NCc2ccccc2)cc1Cl)c1cc(Cl)ccc1O,1.53,–,81.3 µM,–,–,–,–
O=C(Nc1ccc(NCCCO)cc1Cl)c1cc(Cl)ccc1O,-0.16,–,–,–,–,–,–
O=C(Nc1ccc(N2CCCC2)cc1Cl)c1cc(Cl)ccc1O,1.51,–,–,–,–,–,–
O=C(Nc1ccc(NCc2ccc(F)cc2)cc1Cl)c1cc(Cl)ccc1O,1.54,–,–,–,–,–,–
O=C(Nc1ccc(NCc2cc(C(F)(F)F)cc(C(F)(F)F)c2)cc1Cl)c1cc(Cl)ccc1O,2.59,–,22.9 µM,–,–,–,–
O=C(Nc1ccc(NCc2cccnc2)cc1Cl)c1cc(Cl)ccc1O,0.54,inactive,–,inactive,inactive,inactive,inhibition (SAEC [8]): inactive; inhibition (SAEC [17]): inactive; inhibition (SAEC [18]): inactive

# Source: ChEMBL document CHEMBL4819107, “Substituted N-(4-amino-2-chlorophenyl)-5-chloro-2-hydroxybenzamide analogues potently inhibit respiratory syncytial virus (RSV) replication and RSV infection-associated inflammatory responses” (Bioorg Med Chem, 2021)
